Screening results (PubChem BioAssay)
VIM-2 inh: inhibitors of Pseudomonas aeruginosa VIM-2 metallo-beta-lactamase; 290,000 tested, 0.89% active; inhibition, % at 5.6 µM; purified VIM-2, nitrocefin hydrolysis, epi-absorbance fluorescence; AID 1527;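 active = inhibition above the mean of all tested compounds plus 3 SD, cutoff set per screening run, cut at about 7.5% in these data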;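 also: red hydrolysis product quenches plate fluorescence so inhibitors raise well fluorescence; 0% = enzyme with DMSO and 100% = DMSO without enzyme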
procasp3 activ: activates human procaspase-3; 330,000 tested, 0.11% active; AID 463141; recombinant procaspase-3 D3A, Ac-DEVD-pNA absorbance 405 nm; activation, % at 8.5 µM; P42574;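 active = activation above the mean of all tested compounds plus 3 SD, cut at about 21% in these data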;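 also: 0% = DMSO alone and 100% = DMSO wells spiked with extra 5 µM PC-3 D3A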
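assay system = Procaspase-3 D3A mutant | signal = absorbance at 405 nm, 0 and 120 min | times = 1 h preincubation plus 2 h reaction at 25 °C | repeats = single replicate | read-out = % activation between DMSO and enzyme-spiked controls | medium = Zinc-free HEPES saline buffer with Triton X-100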
IMP-1 inh-1: blocks Pseudomonas aeruginosa IMP-1 metallo-beta-lactamase; purified IMP-1, nitrocefin hydrolysis, epi-absorbance fluorescence; inhibition, % at 5.6 µM; 290,000 tested, 0.45% active; AID 1556;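 active = inhibition above the mean plus 3 SD of all compounds in the same screening run, cut at about 4.5% in these data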;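 also: 0% = IMP-1 with DMSO and 100% = DMSO wells lacking enzyme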
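Assay system: purified IMP-1; Quantity: IMP-1 0.2 nM before substrate addition; Medium: HEPES buffer pH 7.1 with ZnSO4 and Brij 35; Incubation: 15 min enzyme–compound preincubation, then 25 min nitrocefin reaction, 25 °C; Signal: fluorescence quenching readout, ex 480/em 530 nm; Controls: DMSO with and without IMP-1; Repeats: singlicate testing.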
proCasp7 act: activates human procaspase-7, counter-screen for procaspase-3 activators. P55210. recombinant procaspase-7, Ac-DEVD-pNA absorbance 405 nm; D23A/D198A/D206A triple mutant, cannot self-cleave; scale: DMSO 0, 5 µM enzyme 100. 330,000 tested, 0.093% active. activation, % at 8.5 µM. AID 463210;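 active = percent activation above the screen-wide mean plus 3 SD, cut at about 25% in these data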
Target sequence (P55210 whole entry D23A/D198A/D206A): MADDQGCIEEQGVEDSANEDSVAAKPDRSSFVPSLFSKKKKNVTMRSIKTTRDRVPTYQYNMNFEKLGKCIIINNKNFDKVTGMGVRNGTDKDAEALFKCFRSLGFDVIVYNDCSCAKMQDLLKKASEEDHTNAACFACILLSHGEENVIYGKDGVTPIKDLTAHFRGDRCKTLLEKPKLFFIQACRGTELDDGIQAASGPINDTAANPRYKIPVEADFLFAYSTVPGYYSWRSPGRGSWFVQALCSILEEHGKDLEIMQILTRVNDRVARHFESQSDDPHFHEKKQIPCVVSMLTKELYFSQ
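Assay system: Uncleavable procaspase-7 mutant enzyme | Input: 2 µM procaspase-7 mutant as dispensed | Timing: 1 h compound preincubation, 2 h substrate cleavage, 25 °C | Repeats: One well per compound | Control set: DMSO wells as 0%, DMSO with 5 µM added PC-7 as 100% | Technique: Epi-absorbance of released pNA at 405 nm, two timepoints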
Neddylation inh: inhibitors of human cullin neddylation; P61081+Q13564; TR-FRET cullin neddylation, biochemical; calls only at 25 µM; 360,000 tested, 0.58% active; in the data active = inhibition above about 36%
PolyA inhibitor: blocks polyadenylation in yeast reporter cells | S. cerevisiae SKY197-pL101 polyadenylation reporter, beta-gal luminescence; efflux-impaired pdr1/pdr3 knockout yeast; score 100 = 6 SD above DMSO | activity score, % at 12 µM | 300,000 tested, 0.02% active | AID 1875;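 active = lowest replicate activity score at least 50, where 100 means six control SD above control mean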;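 also: yeast exposed to compound for 9 h at 30 °C; higher score means more reporter readthrough which indicates perturbed polyadenylation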
IMP-1 inh-2: blocks IMP-1 metallo-beta-lactamase in VIM-2 selectivity screen. shares compounds with VIM-2 inh. purified IMP-1, nitrocefin hydrolysis, epi-absorbance fluorescence. inhibition, % at 5.6 µM. 1,300 tested, under 10 active; call rule not given here;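 also: 0% = enzyme with vehicle and 100% = vehicle without enzyme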
VIM-2 FRET ctr: VIM-2 FRET inhibition, artifact counter-screen | purified VIM-2, CCF2 FRET substrate hydrolysis | shares compounds with VIM-2 inh | AID 1857 | inhibition, % at 5.6 µM | 1,300 tested, 23% active;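 active = inhibition above the mean of all tested compounds plus 3 SD, cut at about 19% in these data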;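 also: 0% = VIM-2 plus DMSO and 100% = no enzyme wells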
TEM-1 counter: selectivity counter-screen for VIM-2 inhibitors: E. coli TEM-1 inhibitors; shares compounds with VIM-2 inh; Purified TEM-1, nitrocefin hydrolysis, epi-absorbance fluorescence; inhibition, % at 5.6 µM; 1,300 tested, 3% active; AID 1866;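 active = inhibition above that campaign's mean inhibition plus 3 SD, cut at about 0.46% in these data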;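 also: 0% = TEM-1 with DMSO and 100% = TEM-1 with 100 µM potassium clavulanate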
Target sequence (P62593 whole entry, looked up): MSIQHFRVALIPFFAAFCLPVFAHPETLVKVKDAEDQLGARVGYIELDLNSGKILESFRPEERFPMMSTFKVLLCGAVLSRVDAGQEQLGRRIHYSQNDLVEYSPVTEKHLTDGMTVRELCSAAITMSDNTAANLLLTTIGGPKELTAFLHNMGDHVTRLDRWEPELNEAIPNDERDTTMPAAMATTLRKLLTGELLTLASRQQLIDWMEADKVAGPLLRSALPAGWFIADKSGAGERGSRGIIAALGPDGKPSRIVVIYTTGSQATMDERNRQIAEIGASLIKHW
VIM-2 confirm 2: confirmation of P. aeruginosa VIM-2 metallo-beta-lactamase inhibitors; shares compounds with VIM-2 inh; purified VIM-2, nitrocefin hydrolysis, epi-absorbance; inhibition, % at 5.6 µM; 1,300 tested, 96% active;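 active = inhibition of the VIM-2 beta-lactamase enzyme above about 11% from the earlier first-round screen, limit read from the data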;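 also: 0% = VIM-2 with DMSO and 100% = buffer wells without enzyme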
* = called active by the depositor. The list is not random: actives were taken first. Their share in the collection is about 1.7%.

Screening CC(=O)Nc1ccc2c(c1)CCCC2=O returned VIM-2 inh 0.2, procasp3 activ 4.4, IMP-1 inh-1 -1.8, proCasp7 act 2.2, Neddylation inh inactive and PolyA inhibitor -10.5.
`CCOC(=O)c1ccc2ncc(C(=O)OCC)c(Nc3ccc(N4CCOCC4)cc3)c2c1` gave VIM-2 inh -2.4, procasp3 activ 3.0, IMP-1 inh-1 -2.2, proCasp7 act 8.8, Neddylation inh inactive and PolyA inhibitor 4.0.
For O=C(Cn1c(=O)oc2ccccc21)NC(=O)NCc1ccco1 the results were VIM-2 inh -1.0, procasp3 activ -10.6, IMP-1 inh-1 -4.0, proCasp7 act -14.7, Neddylation inh inactive and PolyA inhibitor -5.1.
`Cc1csc(C(C#N)C(=O)c2ccc(S(=O)(=O)N3CCCC3)cc2)n1` (stereo unspecified) gave VIM-2 inh -0.3, procasp3 activ -0.4, IMP-1 inh-1 -1.8, proCasp7 act 1.3, Neddylation inh inactive and PolyA inhibitor 6.9.
`Cc1nn2c3ccccc3nc2c2ccccc12` gave VIM-2 inh 13.3*, procasp3 activ 0.1, IMP-1 inh-1 -1.4, proCasp7 act -2.5, PolyA inhibitor -15.7, IMP-1 inh-2 -3.1, VIM-2 FRET ctr -9.7, TEM-1 counter -2.7 and VIM-2 confirm 2 27.2*.
`Cc1csc(NC(=O)c2cc(-c3ccco3)nc3ccccc23)n1` gave VIM-2 inh -2.3, procasp3 activ 2.8, IMP-1 inh-1 -1.1, proCasp7 act -16.7, Neddylation inh inactive and PolyA inhibitor 0.0.
COc1cnc(-c2ccccn2)nc1Oc1cccc(Cl)c1 was read as VIM-2 inh 17.3*, procasp3 activ -1.2, IMP-1 inh-1 -4.0, proCasp7 act 0.9, Neddylation inh inactive, PolyA inhibitor -26.7, IMP-1 inh-2 -4.1, VIM-2 FRET ctr -30.9, TEM-1 counter -4.1 and VIM-2 confirm 2 35.8*.
Oc1ccc(-c2nccc(-c3ccc(F)cc3)n2)cc1 was read as VIM-2 inh 15.8*, procasp3 activ 0.2, IMP-1 inh-1 -1.8, proCasp7 act 8.4, Neddylation inh inactive, PolyA inhibitor -14.9, IMP-1 inh-2 -2.4, VIM-2 FRET ctr -5.6, TEM-1 counter -3.7 and VIM-2 confirm 2 30.8*.
For CSc1cccc(NC(=S)Nc2cc(C)ccc2C)c1 the results were VIM-2 inh -2.0, procasp3 activ -11.1, IMP-1 inh-1 -0.5, proCasp7 act -13.3, Neddylation inh inactive and PolyA inhibitor -9.0.
COc1ccccc1/C=C/C(=O)OCC(=O)NCCC1=CCCCC1 was read as VIM-2 inh -1.8, procasp3 activ 10.4, IMP-1 inh-1 -1.9, proCasp7 act 4.3, Neddylation inh inactive and PolyA inhibitor -4.8.
CN(CCNC(=O)c1cc2c(=O)n(C)c3ccccc3c2n1C)Cc1ccccc1 was read as VIM-2 inh 17.3*, procasp3 activ 7.1, IMP-1 inh-1 -0.6, proCasp7 act 5.5, Neddylation inh inactive, PolyA inhibitor 13.8, IMP-1 inh-2 -3.9, VIM-2 FRET ctr 2.3, TEM-1 counter -8.3 and VIM-2 confirm 2 26.1*.
Cc1cc(Nc2ccc(C)c(C)c2)n2nc(C)nc2n1 was read as VIM-2 inh 16.4*, procasp3 activ 2.7, IMP-1 inh-1 -1.8, proCasp7 act 4.9, Neddylation inh inactive, PolyA inhibitor -4.0, IMP-1 inh-2 -3.1, VIM-2 FRET ctr 1.0, TEM-1 counter -5.7 and VIM-2 confirm 2 33.8*.
